Data: ChEMBL document CHEMBL1153176, “2,6-Dithienyl-4-furyl pyridines: Synthesis, topoisomerase I and II inhibition, cytotoxicity, structure-activity relationship, and docking study” (Bioorg Med Chem Lett, 2010)

Legend:
DU-145 = experiment: Cytotoxicity against human DU145 cells after 3 days; format: functional, cell-based; conditions: DU-145, 72 h
Outline: (§1)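 Cells seeded at 2–4 × 10⁴ per well and held overnight at 37 °C, 5% CO₂ in medium with 10% FBS. On day 1 the medium was replaced with medium holding graded compound concentrations. Absorbance read at 450 nm. IC50 from a four-parameter logistic fit of the 450 nm readings.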

MCF7 = experiment: Cytotoxicity against human MCF7 cells after 3 days; format: functional, cell-based; conditions: MCF7, 72 h; outline: as §1
MDA-MB-231 = experiment: Cytotoxicity against human MDA-MB-231 cells after 3 days; format: functional, cell-based; conditions: MDA-MB-231, 72 h; outline: as §1
HCT-116 = experiment: Cytotoxicity against human HCT116 cells after 3 days; format: functional, cell-based; conditions: HCT-116, 72 h; outline: as §1
HeLa = experiment: Cytotoxicity against human HeLa cells after 3 days; format: functional, cell-based; conditions: 72 h; outline: as §1
[1] = biological target: DNA topoisomerase 2-alpha (Homo sapiens) (UniProt P11388); experiment: Inhibition of human topoisomerase 2 alpha-mediated relaxation of supercoiled pBR322 DNA at 100 uM after 30 mins by agarose gel electrophoresis
Outline: (§2)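 Human topo II (0.3 U) with 0.2 μg pBR322 in 50 mM Tris–HCl pH 8.0, 120 mM KCl, 10 mM MgCl2, 0.5 mM ATP, 0.5 mM DTT and BSA. Compound at 20 or 100 μM, 37 °C for 30 min. Stopped with 0.77% SDS/77 mM EDTA, run on 1% agarose at 1.5 V/cm for 10 h in TBE, stained with ethidium bromide.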

[2] = biological target: DNA topoisomerase 2-alpha (Homo sapiens) (UniProt P11388); experiment: Inhibition of human topoisomerase 2 alpha-mediated relaxation of supercoiled pBR322 DNA at 20 uM after 30 mins by agarose gel electrophoresis; outline: as §2
Bos taurus [3] = species on record: Bos taurus; experiment: Inhibition of calf thymus topoisomerase 1-mediated relaxation of supercoiled pBR322 DNA at 20 uM after 30 mins by agarose gel electrophoresis
Outline: (§3)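 Compound at 20 or 100 μM, 37 °C for 30 min. Stopped with SDS/dye mix, run on 1% agarose in TBE for 10 h, stained with ethidium bromide (0.5 μg/mL).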

Bos taurus [4] = species on record: Bos taurus; experiment: Inhibition of calf thymus topoisomerase 1-mediated relaxation of supercoiled pBR322 DNA at 100 uM after 30 mins by agarose gel electrophoresis; outline: as §3

Chain of DNA topoisomerase 2-alpha (Homo sapiens) (P11388 whole entry): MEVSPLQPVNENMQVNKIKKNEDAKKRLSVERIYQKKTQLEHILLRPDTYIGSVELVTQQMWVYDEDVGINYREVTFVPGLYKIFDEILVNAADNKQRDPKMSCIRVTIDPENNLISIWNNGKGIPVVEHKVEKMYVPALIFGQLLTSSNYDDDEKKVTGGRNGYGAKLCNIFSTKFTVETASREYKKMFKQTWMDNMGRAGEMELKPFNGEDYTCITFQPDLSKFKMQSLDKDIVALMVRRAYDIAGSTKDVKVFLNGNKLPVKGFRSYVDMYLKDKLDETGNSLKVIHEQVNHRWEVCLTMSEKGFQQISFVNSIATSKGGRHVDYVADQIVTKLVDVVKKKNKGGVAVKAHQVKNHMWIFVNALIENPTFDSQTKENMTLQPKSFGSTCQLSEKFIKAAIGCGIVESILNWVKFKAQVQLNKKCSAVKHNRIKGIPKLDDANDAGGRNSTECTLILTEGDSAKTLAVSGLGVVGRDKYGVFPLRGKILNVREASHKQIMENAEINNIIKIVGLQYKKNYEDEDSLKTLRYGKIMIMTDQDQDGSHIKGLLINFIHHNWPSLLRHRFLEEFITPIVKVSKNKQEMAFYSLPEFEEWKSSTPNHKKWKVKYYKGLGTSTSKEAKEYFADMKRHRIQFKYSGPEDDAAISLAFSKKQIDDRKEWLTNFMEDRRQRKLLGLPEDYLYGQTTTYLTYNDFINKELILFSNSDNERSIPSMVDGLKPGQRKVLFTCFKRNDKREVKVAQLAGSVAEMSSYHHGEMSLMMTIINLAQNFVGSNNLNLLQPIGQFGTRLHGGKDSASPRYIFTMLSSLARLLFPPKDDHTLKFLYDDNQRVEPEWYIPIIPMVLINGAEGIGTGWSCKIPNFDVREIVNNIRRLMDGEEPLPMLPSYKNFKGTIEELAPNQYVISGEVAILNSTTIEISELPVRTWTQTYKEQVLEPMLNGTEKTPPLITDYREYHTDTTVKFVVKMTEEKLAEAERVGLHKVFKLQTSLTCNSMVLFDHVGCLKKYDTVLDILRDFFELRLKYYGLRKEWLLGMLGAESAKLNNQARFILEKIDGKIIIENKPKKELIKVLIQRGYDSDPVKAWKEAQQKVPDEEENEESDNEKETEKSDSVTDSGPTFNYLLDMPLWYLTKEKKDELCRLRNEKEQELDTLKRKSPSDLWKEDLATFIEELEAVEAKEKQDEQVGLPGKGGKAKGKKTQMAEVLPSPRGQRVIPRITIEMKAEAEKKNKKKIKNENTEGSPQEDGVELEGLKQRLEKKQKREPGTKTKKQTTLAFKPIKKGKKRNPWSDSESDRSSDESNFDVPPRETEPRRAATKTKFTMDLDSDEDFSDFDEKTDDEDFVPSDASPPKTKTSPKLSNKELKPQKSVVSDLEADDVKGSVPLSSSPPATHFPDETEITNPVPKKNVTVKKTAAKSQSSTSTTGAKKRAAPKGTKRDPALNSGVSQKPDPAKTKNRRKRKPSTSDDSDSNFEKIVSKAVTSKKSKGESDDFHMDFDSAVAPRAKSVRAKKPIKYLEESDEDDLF

Row | inhibition [1] [%] | inhibition [2] [%] | inhibition (Bos taurus [3]) [%] | inhibition (Bos taurus [4]) [%] | SMILES | IC50 (DU-145) [µM] | IC50 (MCF7) [µM] | IC50 (MDA-MB-231) [µM] | IC50 (HCT-116) [µM] | IC50 (HeLa) [µM]
1 | 73 | 36 |  |  | COc1cc([C@@H]2c3cc4c(cc3[C@@H](O[C@@H]3O[C@@H]5CO[C@@H](C)O[C@H]5[C@H](O)[C@H]3O)[C@H]3COC(=O)[C@H]23)OCO4)cc(OC)c1O [ETOPOSIDE] | 21.1 | 18 | 16.9 | 17.9 | 8.43
2 | 70 | 15 | 0 | 0 | c1csc(-c2cc(-c3ccoc3)cc(-c3cccs3)n2)c1 | > 100 | > 100 | 23.6 | 50.6 | 8.62
3 | 7 | 0 | 0 | 0 | Cc1ccc(-c2cc(-c3ccsc3)nc(-c3cc(C)sc3C)c2)o1 |  |  |  |  | 
4 | 58 | 11 | 9 | 52 | Cc1ccsc1-c1cc(-c2ccco2)cc(-c2ccsc2)n1 | > 100 | > 100 | 41.8 | 51.1 | 19.2
5 | 2 | 0 | 0 | 0 | Cc1ccc(-c2cc(-c3ccsc3)nc(-c3cccs3)c2)o1 |  |  |  |  | 
6 | 0 | 0 | 0 | 13 | Cc1ccsc1-c1cc(-c2ccoc2)cc(-c2ccsc2)n1 |  |  |  |  | 
7 | 18 | 1 | 0 | 0 | c1csc(-c2cc(-c3ccoc3)cc(-c3ccsc3)n2)c1 |  |  |  |  | 
8 | 8 | 0 | 0 | 14 | Clc1ccc(-c2cc(-c3ccsc3)nc(-c3ccsc3)c2)o1 |  |  |  |  | 
9 | 28 | 9 | 12 | 51 | Cc1ccsc1-c1cc(-c2ccco2)cc(-c2cccs2)n1 | > 100 | > 100 | 59.6 | 56.4 | 17.9
10 | 55 | 7 | 12 | 50 | Clc1ccc(-c2cc(-c3ccsc3)nc(-c3cccs3)c2)o1 | > 100 | > 100 | 26.8 | > 100 | 43.7
11 | 25 | 15 | 0 | 0 | Cc1ccc(-c2cc(-c3cccs3)nc(-c3sccc3C)c2)o1 |  |  |  |  | 
12 | 34 | 0 | 5 | 12 | c1coc(-c2cc(-c3ccsc3)nc(-c3cccs3)c2)c1 |  |  |  |  | 
